Data from ChEMBL document CHEMBL4402512, “In vitro and in silico elucidation of antidiabetic and anti-inflammatory activities of bioactive compounds from Momordica charantia L” (Bioorg Med Chem, 2019).
The source made the active and inactive calls. The calls are words filed in the database; no cut-off is given here.

Columns and labels:
RAW264.7 [1] = assay: Anti-inflammatory activity in mouse RAW264.7 cells assessed as reduction in NFkappaB mRNA expression at 25 uM pre-incubated for 1 hr before […] for 18 hrs by qRT-PCR analysis; assay type: functional, cell-based
Method in brief: (§1)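 RAW 264.7 murine macrophages grown in RPMI 1640 with 10% FBS, penicillin/streptomycin, 37 °C, 5% CO2. Seeded at 5.0 × 10^5 cells/well and held 24 h, then given 25 μM compound for 1 h before LPS (1 µg/mL) for a further 18 h. Total RNA was extracted, 500 ng was reverse-transcribed to cDNA, and target mRNA was quantified by qRT-PCR.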

RAW264.7 [2] = assay: Anti-inflammatory activity in mouse RAW264.7 cells assessed as reduction in Cox2 mRNA expression at 25 uM pre-incubated for 1 hr before […] for 18 hrs by qRT-PCR analysis; assay type: functional, cell-based; method in brief: as §1
RAW264.7 [3] = assay: Anti-inflammatory activity in mouse RAW264.7 cells assessed as reduction in iNOS mRNA expression at 25 uM pre-incubated for 1 hr before […] for 18 hrs by qRT-PCR analysis; assay type: functional, cell-based; method in brief: as §1
RAW264.7 [4] = assay: Anti-inflammatory activity in mouse RAW264.7 cells assessed as reduction in IL-1beta mRNA expression at 25 uM pre-incubated for 1 hr before […] for 18 hrs by qRT-PCR analysis; assay type: functional, cell-based; method in brief: as §1
[5] = target: Alpha amylase (Homo sapiens) (UniProt P0DUB6); assay: Inhibition of alpha-amylase (unknown origin) assessed as reduction in conversion of starch to glucose at 0.87 mM incubated for 1 hr relative to control
Method in brief: (§2)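 α-Amylase inhibition was measured by a published protocol with minor modifications. Test compounds were added at 10 and 20 µL, stated as equivalent to 0.43 and 0.86 mM. Acarbose was used at 0.067 and 0.13 mM. Runs were in triplicate with three biological replications and averaged, reported as mean ± SD with one-way ANOVA.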

RAW264.7 [6] = assay: Anti-inflammatory activity in mouse RAW264.7 cells assessed as reduction in IL6 mRNA expression at 25 uM pre-incubated for 1 hr before […] for 18 hrs by qRT-PCR analysis; assay type: functional, cell-based; method in brief: as §1
Saccharomyces cerevisiae = assay: Inhibition of Saccharomyces cerevisiae alpha-glucosidase at 1.3 mM pre-incubated for 15 mins before p-nitrophenyl alpha-D-glucopyranoside substrate addition and measured after 30 mins
Method in brief: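 The enzyme was Saccharomyces cerevisiae α-glucosidase, assayed by a published protocol with slight modifications. Each compound was tested at two levels, 10 and 20 µL. Acarbose served as positive control. Runs were in triplicate with three biological replications, reported as mean ± SD and analysed by one-way ANOVA.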

[7] = target: Alpha amylase (Homo sapiens) (UniProt P0DUB6); assay: Inhibition of alpha-amylase (unknown origin) assessed as reduction in conversion of starch to glucose at 0.13 mM incubated for 1 hr relative to control; method in brief: as §2
RAW264.7 [8] = assay: Anti-inflammatory activity in mouse RAW264.7 cells assessed as reduction in TNFalpha mRNA expression at 25 uM pre-incubated for 1 hr before […] for 18 hrs by qRT-PCR analysis; assay type: functional, cell-based; method in brief: as §1

Chain of Alpha amylase (Homo sapiens) (P0DUB6 whole entry, looked up): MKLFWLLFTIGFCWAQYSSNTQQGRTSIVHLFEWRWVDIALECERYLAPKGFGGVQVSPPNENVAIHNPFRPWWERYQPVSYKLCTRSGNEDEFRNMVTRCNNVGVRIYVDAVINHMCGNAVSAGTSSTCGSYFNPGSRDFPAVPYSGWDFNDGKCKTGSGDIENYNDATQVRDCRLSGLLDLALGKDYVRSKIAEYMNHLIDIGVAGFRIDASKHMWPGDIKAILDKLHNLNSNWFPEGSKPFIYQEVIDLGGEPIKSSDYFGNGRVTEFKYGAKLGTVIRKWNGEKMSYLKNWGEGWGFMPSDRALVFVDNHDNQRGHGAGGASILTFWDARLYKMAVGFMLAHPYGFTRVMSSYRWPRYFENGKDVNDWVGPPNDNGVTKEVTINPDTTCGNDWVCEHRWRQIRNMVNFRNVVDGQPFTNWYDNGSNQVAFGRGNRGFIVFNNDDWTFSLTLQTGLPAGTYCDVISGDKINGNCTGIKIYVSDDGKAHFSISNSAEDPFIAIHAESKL

Structure (SMILES) | inhibition (RAW264.7 [1]) | inhibition (RAW264.7 [2]) | inhibition (RAW264.7 [3]) | inhibition (RAW264.7 [4]) | inhibition [5] [%] | inhibition (RAW264.7 [6]) | inhibition (Saccharomyces cerevisiae) [%] | inhibition [7] [%] | inhibition (RAW264.7 [8])
COC(C)(C)/C=C/C[C@@H](C)[C@H]1CC[C@@]2(C)[C@@H]3[C@@H](O[C@@H]4O[C@H](CO)[C@@H](O)[C@H](O)[C@H]4O)C=C4[C@@H](CC[C@H](O)C4(C)C)[C@]3(C=O)CC[C@]12C | Active | Active | Active | Active | 69 | inactive | 47.5 | – | –
C[C@H]1O[C@H](O[C@H]2[C@H](O)[C@@H](O)[C@@H](O[C@H]3[C@H](O)[C@@H](O)C(O)O[C@@H]3CO)O[C@@H]2CO)[C@H](O)[C@@H](O)[C@@H]1N[C@H]1C=C(CO)[C@@H](O)[C@H](O)[C@H]1O (some centres not stated) | – | – | – | – | – | – | – | 88 | –
COC(C)(C)/C=C/C[C@@H](C)[C@H]1CC[C@@]2(C)[C@@H]3C=C[C@@]45OC[C@]3(CC[C@]12C)[C@@H]4CC[C@H](O[C@@H]1O[C@H](CO)[C@@H](O)[C@@H](O)[C@H]1O)C5(C)C | Active | – | Active | Active | 70.5 | – | 48.5 | – | Active
C[C@H](C/C=C/C(C)(C)O)[C@H]1CC[C@@]2(C)[C@@H]3C=C[C@@]45OC[C@]3(CC[C@]12C)[C@@H]4CC[C@H](O[C@@H]1O[C@H](CO)[C@@H](O)[C@H](O)[C@H]1O)C5(C)C [MOMORDICOSIDE I] | Active | Active | Active | Active | 64.2 | Active | 35.1 | – | –
COC(C)(C)/C=C/C[C@@H](C)[C@H]1CC[C@@]2(C)[C@@H]3C=C[C@@]45OC[C@]3(CC[C@]12C)[C@@H]4CC[C@H](O[C@@H]1O[C@H](CO)[C@@H](O)[C@H](O)[C@H]1O)C5(C)C [MOMORDICOSIDE F1] | Active | Active | Active | Active | 63.5 | – | 35.9 | – | Active
C[C@H](CC(O)C(O)C(C)(C)O)[C@H]1CC[C@@]2(C)[C@@H]3C=C[C@@]45OC[C@]3(CC[C@]12C)[C@@H]4CC[C@H](O[C@@H]1O[C@H](CO)[C@@H](O)[C@@H](O)[C@H]1O)C5(C)C (some centres not stated) | Active | Active | Active | Active | 66.4 | Active | 49.4 | – | –
O=C(O)c1cc(O[C@@H]2OC[C@@H](O)[C@H](O)[C@H]2O)ccc1O | Active | Active | Active | Active | 60.7 | Active | 56.4 | – | –
C[C@H](C/C=C/C(C)(C)O)[C@H]1CC[C@@]2(C)[C@@H]3C=C[C@@]45OC[C@]3(CC[C@]12C)[C@@H]4CC[C@H](O[C@@H]1O[C@H](CO)[C@@H](O)[C@@H](O)[C@H]1O)C5(C)C [MOMORDICOSIDE F2] | Active | – | Active | Active | 63.7 | – | 42.4 | – | –
